# Legend:
# Aspergillus flavus = assay: Antifungal activity against Aspergillus flavus ATCC 9643 after 72 hrs by microdilution test; assay type: functional; conditions: ATCC 9643, 72 h
# In short: (§1)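 Modified microdilution in malt broth. Spores were washed from malt agar with sterile 0.85% saline containing 0.1% Tween 80 and adjusted to about 1.0 × 10⁵ per well. Compounds were dissolved in DMSO and tested at […] µg/ml. Incubation 72 h at 28 °C. MIC is the lowest concentration with no visible growth under a binocular microscope. MFC by 2 µl subculture and a further 72 h at 28 °C.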
# Trichoderma viride = assay: Antifungal activity against Trichoderma viride IAM 5061 after 72 hrs by microdilution test; assay type: functional; in short: as §1
# Talaromyces funiculosus = assay: Antifungal activity against Penicillium funiculosum ATCC 36839 after 72 hrs by microdilution test; assay type: functional; conditions: ATCC 36839, 72 h; in short: as §1
# Aspergillus versicolor = assay: Antifungal activity against Aspergillus versicolor ATCC 11730 after 72 hrs by microdilution test; assay type: functional; conditions: ATCC 11730, 72 h; in short: as §1
# Aspergillus ochraceus = assay: Antifungal activity against Aspergillus ochraceus ATCC 12066 after 72 hrs by microdilution test; assay type: functional; conditions: ATCC 12066, 72 h; in short: as §1
# Aspergillus niger = assay: Antifungal activity against Aspergillus niger ATCC 6275 after 72 hrs by microdilution test; assay type: functional; conditions: ATCC 6275, 72 h; in short: as §1
# [1] = Partition coefficient, log P of the compound; assay type: physicochemical; conditions: octanol/water
# In short: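 Calculated, not measured: AlogP, IAlogP, ClogP, Cosmo logP, mlogP, Kowwin and XlogP were computed and averaged.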
# Enterobacter cloacae = assay: Antibacterial activity against Enterobacter cloacae after 24 hrs by microdilution test; assay type: functional
# In short: (§2)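 Broth microdilution in LB medium in 96-well plates. Inoculum 1.0 × 10⁴ CFU per well, from a suspension set to 1.0 × 10⁵ CFU/ml in sterile saline. Compounds at […] µg/ml. Incubation 24 h at 28 °C. MIC is the lowest concentration with no visible growth under a binocular microscope. MBC by subculturing 2 µl into fresh broth for a further 72 h. OD540 read against blank. DMSO negative control.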
# Salmonella enteritidis = assay: Antibacterial activity against Salmonella enteritidis ATCC 13076 after 24 hrs by microdilution test; assay type: functional, Salmonella enterica subsp. enterica serovar Enteritidis; conditions: Salmonella enterica, ATCC 13076, 24 h; in short: as §2
# Salmonella typhimurium = assay: Antibacterial activity against Salmonella Typhimurium ATCC 13311 after 24 hrs by microdilution test; assay type: functional, Salmonella enterica subsp. enterica serovar Typhimurium; conditions: Salmonella enterica, ATCC 13311, 24 h; in short: as §2
# [2] = tested on: Staphylococcus epidermidis; assay: Antibacterial activity against Staphylococcus epidermidis ATCC 12228 after 24 hrs by microdilution test; assay type: functional; conditions: ATCC 12228, 24 h; in short: as §2
# Micrococcus luteus = assay: Antibacterial activity against Micrococcus flavus ATCC 10240 after 24 hrs by microdilution test; assay type: functional; conditions: ATCC 10240, 24 h; in short: as §2
# Escherichia coli = assay: Antibacterial activity against Escherichia coli ATCC 35210 after 24 hrs by microdilution test; assay type: functional; conditions: ATCC 35210, 24 h; in short: as §2
# Bacillus cereus = assay: Antibacterial activity against Bacillus cereus ATCC 10907 after 24 hrs by microdilution test; conditions: ATCC 10907, 24 h
MIC (Aspergillus flavus) [µg/mL],MIC (Trichoderma viride) [µg/mL],MIC (Talaromyces funiculosus) [µg/mL],MIC (Enterobacter cloacae) [µg/mL],MIC (Salmonella enteritidis) [µg/mL],MIC (Salmonella typhimurium) [µg/mL],MIC [2] [µg/mL],MIC (Micrococcus luteus) [µg/mL],MIC (Escherichia coli) [µg/mL],MIC (Bacillus cereus) [µg/mL],Structure (SMILES),MFC (Aspergillus flavus) [µg/mL],MFC (Trichoderma viride) [µg/mL],MFC (Talaromyces funiculosus) [µg/mL],MBC (Enterobacter cloacae) [µg/mL],MBC (Salmonella enteritidis) [µg/mL],MBC (Salmonella typhimurium) [µg/mL],MBC [2] [µg/mL],MBC (Micrococcus luteus) [µg/mL],MBC (Escherichia coli) [µg/mL],MBC (Bacillus cereus) [µg/mL],further results
100,100,100,100,150,150,150,150,100,150,COc1cc(Cc2n[nH]c(=S)n2-c2ccccc2)c(S(=O)(=O)N2CCOCC2)cc1OC,150,150,150,100,150,150,150,150,150,150,logP [1]: 1.57; MFC (Aspergillus versicolor): 150 µg/mL; MIC (Aspergillus versicolor): 100 µg/mL; MFC (Aspergillus ochraceus): 150 µg/mL; MIC (Aspergillus ochraceus): 100 µg/mL; MFC (Aspergillus niger): 150 µg/mL; MIC (Aspergillus niger): 150 µg/mL
100,100,100,100,150,100,150,150,100,150,COc1cc(Cc2n[nH]c(=S)n2-c2ccc(Cl)cc2)c(S(=O)(=O)N2CCCCC2)cc1OC,150,150,150,100,150,150,150,150,150,150,logP [1]: 3.31; MFC (Aspergillus versicolor): 150 µg/mL; MIC (Aspergillus versicolor): 100 µg/mL; MFC (Aspergillus ochraceus): 150 µg/mL; MIC (Aspergillus ochraceus): 100 µg/mL; MFC (Aspergillus niger): 150 µg/mL; MIC (Aspergillus niger): 100 µg/mL
50,50,100,100,150,150,150,150,100,150,COc1cc(Cc2n[nH]c(=S)n2-c2ccc(Cl)cc2)c(S(=O)(=O)N(C)C)cc1OC,100,100,100,100,150,150,150,150,150,150,logP [1]: 2.4; MFC (Aspergillus versicolor): 150 µg/mL; MIC (Aspergillus versicolor): 100 µg/mL; MFC (Aspergillus ochraceus): 150 µg/mL; MIC (Aspergillus ochraceus): 100 µg/mL; MFC (Aspergillus niger): 150 µg/mL; MIC (Aspergillus niger): 100 µg/mL
100,100,100,100,150,100,150,150,100,150,COc1cc(Cc2n[nH]c(=S)n2-c2ccc(Cl)cc2)c(S(=O)(=O)N2CCOCC2)cc1OC,150,150,150,100,150,150,150,150,150,150,logP [1]: 2.25; MFC (Aspergillus versicolor): 150 µg/mL; MIC (Aspergillus versicolor): 100 µg/mL; MFC (Aspergillus ochraceus): 150 µg/mL; MIC (Aspergillus ochraceus): 100 µg/mL; MFC (Aspergillus niger): 150 µg/mL; MIC (Aspergillus niger): 150 µg/mL
100,50,100,100,150,150,150,150,100,150,CCN(CC)S(=O)(=O)c1cc(OC)c(OC)cc1Cc1n[nH]c(=S)n1-c1ccccc1,150,100,150,100,150,150,150,150,150,150,logP [1]: 2.48; MFC (Aspergillus versicolor): 150 µg/mL; MIC (Aspergillus versicolor): 100 µg/mL; MFC (Aspergillus ochraceus): 150 µg/mL; MIC (Aspergillus ochraceus): 100 µg/mL; MFC (Aspergillus niger): 150 µg/mL; MIC (Aspergillus niger): 100 µg/mL
100,150,100,100,150,150,150,150,150,150,COc1cc(Cc2n[nH]c(=S)n2-c2ccccc2)c(S(=O)(=O)N2CCCC2)cc1OC,150,150,150,100,150,150,150,150,150,150,logP [1]: 2.13; MFC (Aspergillus versicolor): 150 µg/mL; MIC (Aspergillus versicolor): 100 µg/mL; MFC (Aspergillus ochraceus): 150 µg/mL; MIC (Aspergillus ochraceus): 100 µg/mL; MFC (Aspergillus niger): 150 µg/mL; MIC (Aspergillus niger): 150 µg/mL
100,50,100,100,150,150,150,150,100,150,CCN(CC)S(=O)(=O)c1cc(OC)c(OC)cc1Cc1n[nH]c(=S)n1-c1ccc(Cl)cc1,150,100,150,100,150,150,150,150,150,150,logP [1]: 3.15; MFC (Aspergillus versicolor): 150 µg/mL; MIC (Aspergillus versicolor): 100 µg/mL; MFC (Aspergillus ochraceus): 150 µg/mL; MIC (Aspergillus ochraceus): 100 µg/mL; MFC (Aspergillus niger): 150 µg/mL; MIC (Aspergillus niger): 100 µg/mL
,,,150,150,150,100,150,250,150,O=C(N[C@H](CO)[C@H](O)c1ccc([N+](=O)[O-])cc1)C(Cl)Cl [CHLORAMPHENICOL],,,,200,200,200,100,200,250,200,
100,100,100,100,150,100,150,150,100,150,COc1cc(Cc2n[nH]c(=S)n2-c2ccccc2)c(S(=O)(=O)N2CCCCC2)cc1OC,150,150,150,100,150,150,150,150,150,150,logP [1]: 2.63; MFC (Aspergillus versicolor): 150 µg/mL; MIC (Aspergillus versicolor): 100 µg/mL; MFC (Aspergillus ochraceus): 150 µg/mL; MIC (Aspergillus ochraceus): 100 µg/mL; MFC (Aspergillus niger): 150 µg/mL; MIC (Aspergillus niger): 100 µg/mL
100,150,100,100,150,150,150,150,150,150,COc1cc(Cc2n[nH]c(=S)n2-c2ccc(Cl)cc2)c(S(=O)(=O)N2CCCC2)cc1OC,150,150,150,100,150,150,150,150,150,150,logP [1]: 2.11; MFC (Aspergillus versicolor): 150 µg/mL; MIC (Aspergillus versicolor): 100 µg/mL; MFC (Aspergillus ochraceus): 150 µg/mL; MIC (Aspergillus ochraceus): 100 µg/mL; MFC (Aspergillus niger): 150 µg/mL; MIC (Aspergillus niger): 150 µg/mL

Structure (SMILES),MIC (Aspergillus flavus) [µg/mL],MIC (Trichoderma viride) [µg/mL],MIC (Talaromyces funiculosus) [µg/mL],MIC (Enterobacter cloacae) [µg/mL],MIC (Salmonella enteritidis) [µg/mL],MIC (Salmonella typhimurium) [µg/mL],MIC [2] [µg/mL],MIC (Micrococcus luteus) [µg/mL],MIC (Escherichia coli) [µg/mL],MIC (Bacillus cereus) [µg/mL],MFC (Aspergillus flavus) [µg/mL],MFC (Trichoderma viride) [µg/mL],MFC (Talaromyces funiculosus) [µg/mL],MBC (Enterobacter cloacae) [µg/mL],MBC (Salmonella enteritidis) [µg/mL],MBC (Salmonella typhimurium) [µg/mL],MBC [2] [µg/mL],MBC (Micrococcus luteus) [µg/mL],MBC (Escherichia coli) [µg/mL],MBC (Bacillus cereus) [µg/mL],further results
c1ccc(-c2ccc(C(c3ccccc3)n3ccnc3)cc2)cc1 (stereo not drawn) [BIFONAZOLE],150,200,200,,,,,,,,200,250,250,,,,,,,,MFC (Aspergillus versicolor): 200 µg/mL; MIC (Aspergillus versicolor): 150 µg/mL; MFC (Aspergillus ochraceus): 200 µg/mL; MIC (Aspergillus ochraceus): 150 µg/mL; MFC (Aspergillus niger): 250 µg/mL; MIC (Aspergillus niger): 200 µg/mL
CN[C@@H]1[C@H](O[C@H]2[C@H](O[C@H]3[C@H](O)[C@@H](O)[C@H](N=C(N)N)[C@@H](O)[C@@H]3N=C(N)N)O[C@@H](C)[C@]2(O)C=O)O[C@@H](CO)[C@H](O)[C@H]1O [STREPTOMYCIN],,,,50,50,50,150,100,100,100,,,,100,100,100,100,150,150,150,

# — ChEMBL document CHEMBL1143237, “Sulfonamide-1,2,4-triazole derivatives as antifungal and antibacterial agents: synthesis, biological evaluation, lipophilicity, and conformational studies” (Bioorg Med Chem, 2008)
